In the library only some 3.5% were active in any assay of this set; here they are far more common.
MrgX1 antag = antagonists of human MrgX1 receptor, primary screen, HEK293 cells, Fluo-4 calcium flux. B-score at 10 µM. BAM8-22 antagonism; hits give low values. AID 588676, 2011. Mas-related G-protein coupled receptor member X1 (Homo sapiens), Q96LB2. 310,000 compounds, 1.3% hits;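 active = calcium-response B-score plate-corrected more than 3 library SD below zero, starting fluorescence within 5 deviations, no agonist response on first addition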;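 note: peak minus trough fluorescence over baseline after final BAM8-22 challenge near maximal dose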
Target sequence (Q96LB2 whole entry, looked up): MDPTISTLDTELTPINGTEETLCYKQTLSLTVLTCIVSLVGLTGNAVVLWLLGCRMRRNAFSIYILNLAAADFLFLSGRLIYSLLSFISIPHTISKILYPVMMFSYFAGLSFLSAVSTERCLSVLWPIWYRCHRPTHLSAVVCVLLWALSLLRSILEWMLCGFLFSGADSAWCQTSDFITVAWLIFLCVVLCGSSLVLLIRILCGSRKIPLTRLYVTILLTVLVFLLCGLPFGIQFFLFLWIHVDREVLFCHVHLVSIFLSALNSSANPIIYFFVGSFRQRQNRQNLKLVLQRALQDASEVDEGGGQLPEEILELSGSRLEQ
MrgX1 agonist = agonists of human MrgX1 receptor, primary screen, HEK293 cells, Fluo-4 calcium flux. Fluo-4 calcium fluorescence, agonist mode; hits give high values. B-score at 10 µM. 310,000 compounds, 0.44% hits. AID 588627, 2011;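 active = calcium response B-score plate-corrected fluorescence ratio at least 3 library SD, with starting fluorescence B-score inside 5 SD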
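Test system: Stable human MrgX1 HEK293 cell line | Schedule: Overnight plating before 1 h dye loading | Read-out basis: Baseline-normalised fluorescence change ratio, B-scored | Detection: Kinetic calcium dye fluorescence, Fluo-4 NW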
RGS4 act = RGS4 potentiators or activators, primary screen, cell-based, HEK293 M3R inducible RGS4, calcium flux. carbachol calcium flux Fluo4; hits give low values. B-score at 10 µM. 310,000 compounds, 0.92% hits. AID 463111, 2010;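 active = B-score of the integrated calcium signal more than 4 SD below the library mean, with starting fluorescence not abnormally high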;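 note: negative B-score means reduced calcium response which marks RGS4 activation or potentiation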
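Reagent: ECmax carbachol challenge; Test system: M3R-expressing HEK293 line, RGS4 induced by doxycycline; Schedule: overnight RGS4 induction, 30 min dye load 37 °C, 20 min compound RT; Detection: calcium dye Fluo4 fluorescence; Read-out: Agonist-evoked peak-minus-minimum fluorescence over baseline, integrated ratio, B score.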
RGS4 inh = RGS4 inhibitors, primary screen, cell-based, HEK293 M3R inducible RGS4, calcium flux | Regulator of G-protein signaling 4 (Homo sapiens), P49798 | Fluo-4 calcium flux; hits give high values; triggered by carbachol at its EC20 | B-score at 10 µM | 310,000 compounds, 0.45% hits | AID 463165, 2010;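 active = B-score, a plate-corrected calcium signal, over three deviations above library mean, with baseline fluorescence within five deviations of library mean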;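 note: RGS4 expression induced by doxycycline in cells with stable M3 receptor; B-score is computed from the integrated fluorescence ratio over baseline after carbachol; higher B-score means a larger calcium signal and so more RGS4 inhibition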
Target sequence (P49798 whole entry, looked up): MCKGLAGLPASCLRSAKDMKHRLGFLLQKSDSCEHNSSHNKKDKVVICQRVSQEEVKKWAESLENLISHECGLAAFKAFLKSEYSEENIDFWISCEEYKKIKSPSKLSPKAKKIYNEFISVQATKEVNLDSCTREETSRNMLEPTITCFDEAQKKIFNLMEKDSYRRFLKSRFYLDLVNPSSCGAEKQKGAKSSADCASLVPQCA
MrgX1 allo act = positive allosteric modulators of MrgX1, primary screen, HEK293 cells, Fluo-4 calcium flux; 310,000 compounds, 0.63% hits; B-score at 10 µM; FDSS; hits give high values; Mas-related G-protein coupled receptor member X1 (Homo sapiens), Q96LB2; AID 588675, 2011;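 active = plate-corrected calcium response at least 3 library SD above typical, normal starting fluorescence, not activating the receptor alone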;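 note: compound read alongside a low EC10 to EC30 dose of BAM8-22 agonist; peak minus trough fluorescence over baseline measured at the second addition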
RGS4 block valid = enhanced carbachol calcium response, M3R/RGS4 cells, RGS4 inhibitor project, cell-based, validation screen, HEK293 M3R/RGS4, calcium flux; shares compounds with RGS4 inh; carbachol calcium Fluo-4 fluorescence; carbachol added at its EC20; 0 = buffer wells, 100 = carbachol control; calcium response, % at 10 µM; 1,700 compounds, 65% hits; AID 492999, 2010;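 active = duplicate-averaged calcium response above the buffer-only control mean plus 5 SD of those controls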;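 note: integrated fluorescence ratio F max minus min over baseline F0; higher response in RGS4-induced cells means RGS4 inhibition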
M3R Ca ctr = carbachol calcium response in non-induced M3R cells, confirmation, counter-screen for RGS4 inhibitor project, cell-based, HEK293 M3R. shares compounds with RGS4 inh. carbachol calcium Fluo-4; submaximal (EC20) carbachol stimulus; buffer wells 0%, carbachol control wells 100%. AID 493000, 2010. activity (percent), % at 10 µM. 1,900 compounds, 20% hits; call rule not given here;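 note: RGS4 induction absent so cells express M3R without RGS4; higher means more calcium signal and flags a non-specific hit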
RGS4 inh ctr2 = second RGS4 inhibitor counter-screen in uninduced cells lacking carbachol; shares compounds with RGS4 inh; HEK293 M3R/RGS4 non-induced, Fluo-4 calcium, no carbachol; normalised: buffer wells 0%, carbachol wells 100%; calcium response (agonist-mode artifact), % at 10 µM; 1,900 compounds, 22% hits;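 active = duplicate-averaged calcium rise in uninduced cells above buffer wells' mean plus 5 SD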
Active calls of the source: *; i = inactive; / = no result given.

SMILES	MrgX1 antag	MrgX1 agonist	RGS4 act	RGS4 inh	MrgX1 allo act	RGS4 block valid	M3R Ca ctr	RGS4 inh ctr2
C=C1C(=O)O[C@@H]2C[C@@H](C)[C@@H]3C=CC(=O)[C@@]3(C)[C@@H](O)[C@H]12	i	i	i	5.2*	i	35%*	i	i
CCCCCCN=Cc1c(O)n(C)c(=O)n(C)c1=O	i	i	i	i	i	/	/	/
N#Cc1c(N2CCNCC2)nc(-c2ccco2)c2c1CCCC2	i	i	i	5.5*	i	i	i	i
COc1cccc2cc(-c3cc(=O)oc4ccc(OC(=O)N(C)C)cc34)oc12	i	i	i	i	i	/	/	/
O=C(N/N=C/c1c(O)n(CCc2ccccc2)c(=O)[nH]c1=O)c1ccccc1O	i	i	i	i	i	i	i	9.0%*
COc1ccc(Cn2c(O)c(/C=N/NC(=O)c3ccccc3O)c(=O)[nH]c2=O)cc1	i	i	i	i	i	/	i	i
CCOC(=O)C1(CCc2ccccc2)CCN(CC(O)CO)CC1 (configuration not stated)	i	i	i	i	i	/	/	/
COc1ccc(N2C(=O)/C(=C/c3cccs3)C(=O)NC2=S)cc1	i	i	i	8.3*	i	i	i	i
Cc1ccc2c(c1Cl)NC(C(=O)O)C1CC(Sc3ccccc3[N+](=O)[O-])C(Cl)C21 (configuration not stated)	i	i	i	i	i	/	/	/
O=C1NC(=O)C(=Cc2ccc3ccccc3c2)C(=O)N1	i	i	i	i	i	/	/	/
O=[N+]([O-])NC1=NCN(Cc2ccco2)CN1Cc1ccco1	i	i	i	i	i	/	/	/
COc1ccc(Cn2c(O)c(/C=N/NC(=O)c3ccccc3)c(=O)[nH]c2=O)cc1	i	i	i	i	i	/	i	9.5%*
COc1cc(O)cc2c1C(=O)OC(C)CCCC(=O)CCC/C=C\2 (configuration not stated)	i	i	i	i	i	/	i	i
CCC(=Nc1ccc2c(c1)CCC2)c1c(O)n(-c2ccc(OC)cc2)c(=O)[nH]c1=O	i	i	i	i	i	/	/	/
Cc1ccc(/C=C2\C(=O)NC(=S)N(c3ccc(F)cc3)C2=O)s1	i	i	i	15*	i	29%*	i	i
O=C(N/N=C/c1c(O)n(Cc2ccccc2)c(=O)[nH]c1=O)c1ccccc1O	i	i	i	6.9*	i	12%*	i	i
COc1ccc(N2C(=O)NC(=O)/C(=C\c3cn(CC(=O)N4CCOCC4)c4ccccc34)C2=O)c(OC)c1	i	i	i	8.7*	i	16%*	i	8.5%*
C[C@H]1CC[C@@H]2N(C1)C[C@H]1[C@@H]3C[C@H]4[C@@H](CC(=O)[C@H]5C[C@@H](O)CC[C@@]54C)[C@@H]3CC[C@H]1[C@]2(C)O	i	i	i	i	i	/	/	/
COC(=O)C(=O)N1CC2(C)CNCC(C)(C1)C2=O	i	i	i	i	i	/	/	/
COC(=O)C1=C(c2ccccc2)C[C@@H]2CC[C@H]1N2C(=O)NC1CCCCC1	i	i	i	i	i	/	/	/
CC(Cc1ccc(O)cc1)NCC(O)c1cc(O)cc(O)c1 (configuration not stated)	i	i	i	5.7*	i	30%*	i	73%*
CCOc1cccc(CNC2CN3CCC2CC3)c1 (configuration not stated)	i	i	i	i	i	/	/	/
COC(=O)C1=C(c2ccc(S(C)(=O)=O)cc2)C[C@@H]2CC[C@H]1N2C(=O)NCc1ccc(C(F)(F)F)cc1	i	i	i	i	i	/	/	/
N#CC1=C(N)Oc2c(c(=O)sc3ccccc23)C1c1cccnc1 (configuration not stated)	i	i	i	i	i	/	/	/
CC12CN3CCN(C1)CC(C)(C3)C2=NO	i	i	i	i	i	/	/	/
SMILES	MrgX1 antag	MrgX1 agonist	RGS4 act	RGS4 inh	MrgX1 allo act	RGS4 block valid	M3R Ca ctr	RGS4 inh ctr2
S=C1NCCN1	i	i	i	i	i	/	/	/
Cc1ccc(/C=C2\C(=O)NC(=S)N(c3ccc(F)cc3)C2=O)o1	i	i	i	i	i	/	i	12%*
Cc1nc2c(c(C)nn2-c2ccccc2)c(C)c1CCC(=O)N1CCC2(CC1)OCCO2	i	i	i	i	i	/	/	/
C[C@H]1CCCC(=O)CCC/C=C/c2cc(O)cc(O)c2C(=O)O1	i	i	i	8.2*	i	35%*	i	i
O=C(N/N=C/c1c(O)n(Cc2ccc(F)cc2)c(=O)[nH]c1=O)c1ccccc1O	i	i	i	i	i	i	i	i
COc1cc(/C=C(/C)[N+](=O)[O-])ccc1OCc1ccccc1Cl	i	i	i	31*	i	10%*	i	38%*
O=[N+]([O-])c1cnc[nH]1	i	i	i	i	i	/	/	/
O=C1NC(=S)NC(=O)C1=Cc1ccc2c(c1)CCN2CCCCl	i	i	i	10*	i	42%*	i	i
Nc1c(C(=O)NCc2ccco2)c2nc3ccccc3nc2n1CCN1CCOCC1	i	i	i	5.3*	i	14%*	42%*	16%*
COc1cccc(N2C(=O)/C(=C/c3ccc(C)o3)C(=O)NC2=S)c1	i	i	i	10*	i	93%*	33%*	20%*
CCC1=Nc2cc(C(=O)N3CCC4(CC3)OCCO4)ccc2Sc2ccc(Br)cc21	i	i	i	i	i	/	/	/
